In general, IC50 refers to the concentration needed to halve the response being measured. A word on the half-life: it is how long it takes for the measured level to halve. Broadly, the Cmax is the highest concentration seen after dosing. One may read the Tmax as the time at which the peak concentration occurs. For orientation: Vd means the apparent volume that relates the amount in the body to the concentration in plasma or blood. Broadly, the clearance is a measure of how efficiently the substance is removed, as volume per time. As a reminder, the AUC is the area under the concentration-time curve, a measure of exposure. In general, bioavailability refers to dose-corrected exposure relative to a reference, in per cent.

This note sets out measurements from ChEMBL document CHEMBL3994624, “Antimalarial Pyrido[1,2-a]benzimidazoles: Lead Optimization, Parasite Life Cycle Stage Profile, Mechanistic Evaluation, Killing Kinetics, and in Vivo Oral Efficacy in a Mouse Model” (J Med Chem, 2017).

In brackets after ≈: the same amount, converted by molar mass. Activity calls are given as the source filed them. The rule behind the calls is not given here.

The test system of data set [1] is Ferriprotoporphyrin IX. As to the kind of experiment: Inhibition of beta hematin formation in water/NP40/DMSO solution after 5 hrs.
Data set [2] relates to Plasmodium falciparum. As to the kind of experiment: Anti-plasmodial activity against multidrug resistant Plasmodium falciparum K1 by [3H]-hypoxanthine incorporation assay. It counts as functional. The procedure, abridged: (§1)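 P. falciparum asexual blood-stage growth inhibition by [3H]hypoxanthine incorporation; chloroquine and artesunate run as reference drugs in every experiment; IC50 given as mean of ≥2 independent experiments.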

In data set [3] the test system is Plasmodium falciparum. Kind of data set: Anti-plasmodial activity against chloroquine-sensitive Plasmodium falciparum NF54 by [3H]-hypoxanthine incorporation assay. Format: functional. The procedure, abridged:
as §1

Data set [4] deals with CHO. As to the kind of experiment: Cytotoxicity against CHO cells after by MTT assay. It counts as cell-based. The note with it: Cricetulus griseus. (Tetrazolium dyes change colour on reduction, which living cells bring about.)
Data set [5] in a line: Selectivity index, ratio of IC50 for CHO cells to IC50 for chloroquine-sensitive Plasmodium falciparum NF54. It counts as toxicity. As to conditions: hamster, read-out: Ratio IC50. The procedure, abridged: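 Selectivity index = IC50 CHO / IC50 PfNF54.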
The nature of data set [6]: Kinetic solubility of the compound in FaSSIF at pH 6.5 after 2 hrs by shake flask method. It counts as physicochemical. As to conditions: read-out: Kinetic_solubility.
Data set [7] can be described thus: Metabolic stability in Balb/c mouse liver microsomes assessed as compound remaining at 1 uM in presence of NADPH after 30 mins by LC-MS/MS analysis. Format: ADME, microsome. As to conditions: read-out: Stability. Summed up: (§2)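 Mouse and human liver microsomes; % compound remaining after 30 min.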
On the technique in general: Microsomes from liver hold many membrane-bound enzymes, among them those of drug oxidation.

Data set [8] concerns Plasmodium berghei. As to the kind of experiment: Antimalarial activity against GFP-fused Plasmodium berghei ANKA liver stage infected in HuH7 cells pretreated for 1 hr followed by parasite infection after 48 hrs by luciferase reporter gene assay. Format: functional, cell-based. The note with it: Huh-7. (A reporter such as luciferase makes a cellular process visible.)
Data set [9] concerns Huh-7. As to the kind of experiment: Cytotoxicity against human HuH7 cells at 1 to 10 uM after 48 hrs by Alamarblue assay. Format: cell-based. As to conditions: huh-7, 48 h.
Data set [10] relates to Plasmodium falciparum. Kind of data set: Ratio of IC50 for chloroquine-sensitive Plasmodium falciparum NF54 after 24 hrs to IC50 for chloroquine-sensitive Plasmodium falciparum NF54 after 72 hrs. It counts as functional.
For data set [11], the system named is Plasmodium berghei. Kind of data set: Antimalarial activity against GFP-fused Plasmodium berghei ANKA liver stage infected in HuH7 cells pretreated for 1 hr followed by parasite infection at 1 uM after 48 hrs by luciferase reporter gene assay. It counts as functional, cell-based.
Data set [12] has as its system Ferriprotoporphyrin IX. Kind of data set: Inhibition of beta hematin formation in ring stage of chloroquine-sensitive Plasmodium falciparum NF54 assessed as increase in free heme level at 0.5 to 3 times IC50 after 36 hrs by UV-vis spectra analysis. The procedure, abridged:
(§3)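 Synchronized ring-stage parasites treated with increasing drug concentrations, then cellular fractionation. Free haem and haemozoin quantified as iron (fg/cell) and compared with untreated control; significance by p-values; parasite survival overlaid.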

In data set [13] the test system is Ferriprotoporphyrin IX. As to the kind of experiment: Inhibition of beta hematin formation in ring stage of chloroquine-sensitive Plasmodium falciparum NF54 assessed as decrease in haemozoin level at 0.5 to 3 times IC50 after 36 hrs by UV-vis spectra analysis. Summed up: as §3
Data set [14] is described as follows: Metabolic stability in human liver microsomes assessed as compound remaining at 1 uM in presence of NADPH after 30 mins by LC-MS/MS analysis. It counts as ADME, microsome. The note with it: read-out: Stability. Summed up: as §2
Data set [15] concerns Plasmodium berghei. Kind of data set: Antimalarial activity against GFP-fused Plasmodium berghei ANKA infected in mouse assessed as reduction in parasitemia at 50 mg/kg, po administered once daily for 4 days by flow cytometry relative to control. On the set-up: scale not given: the % may be the effect or the level left. It counts as functional. Summed up: (§4)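 P. berghei-infected mice, 3 per group. Compound formulated in 90/10 Tween80/ethanol (v/v), diluted 10-fold with water, given orally once daily at 4, 24, 48 and 72 h post-infection. Outcomes: % parasitemia reduction versus untreated control, mean survival days, and cured/infected. Mice with <40% reduction euthanized on day 4.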

The test system of data set [16] is Plasmodium berghei. As to the kind of experiment: Antimalarial activity against GFP-fused Plasmodium berghei ANKA infected in mouse assessed as reduction in parasitemia at 3 mg/kg, po administered once daily for 4 days by flow cytometry relative to control. On the set-up: scale not given: the % may be the effect or the level left. Format: functional. The procedure, abridged: as §4

For data set [17], the system named is Plasmodium berghei. As to the kind of experiment: Antimalarial activity against GFP-fused Plasmodium berghei ANKA infected in mouse assessed as reduction in parasitemia at 30 mg/kg, po administered once daily for 4 days by flow cytometry relative to control. It counts as functional. Set-up: scale not given: the % may be the effect or the level left. The procedure, abridged:
as §4

For data set [18], the system named is Plasmodium berghei. As to the kind of experiment: Antimalarial activity against GFP-fused Plasmodium berghei ANKA infected in mouse assessed as reduction in parasitemia at 10 mg/kg, po administered once daily for 4 days by flow cytometry relative to control. Format: functional. On the set-up: scale not given: the % may be the effect or the level left. Summed up:
as §4

Data set [19] relates to Plasmodium berghei. Kind of data set: Antimalarial activity against GFP-fused Plasmodium berghei ANKA infected in mouse assessed as mouse mean survival days at 30 mg/kg, po administered once daily for 4 days. It counts as functional. Summed up:
(§5)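 P. berghei-infected mice (n=3 per dose) dosed orally once daily on 4 consecutive days at 4, 24, 48 and 72 h after infection; compound in 90/10 Tween80/ethanol (v/v) diluted 10-fold with water. Read-outs were % parasitemia reduction, mean survival time in days and cure; mice with <40% parasitemia reduction euthanized on day 4.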

The test system of data set [20] is Plasmodium berghei. As to the kind of experiment: Antimalarial activity against GFP-fused Plasmodium berghei ANKA infected in mouse assessed as mouse mean survival days at 3 mg/kg, po administered once daily for 4 days. It counts as functional. The procedure, abridged: as §5
The subject of data set [21] is Plasmodium berghei. As to the kind of experiment: Antimalarial activity against GFP-fused Plasmodium berghei ANKA infected in mouse assessed as mouse mean survival days at 50 mg/kg, po administered once daily for 4 days. Format: functional. Summed up: as §5
The subject of data set [22] is Plasmodium berghei. As to the kind of experiment: Antimalarial activity against GFP-fused Plasmodium berghei ANKA infected in mouse assessed as mouse mean survival days at 10 mg/kg, po administered once daily for 4 days. Format: functional. Summed up: as §5
Data set [23] deals with Plasmodium berghei. As to the kind of experiment: Antimalarial activity against GFP-fused Plasmodium berghei ANKA infected in mouse assessed as protection against parasitemia at 50 mg/kg, po administered once daily for 4 days measured 30 days post infection by light microscopy. It counts as functional, organism-based. Summed up:
as §4

Data set [24] relates to Plasmodium berghei. As to the kind of experiment: Antimalarial activity against GFP-fused Plasmodium berghei ANKA infected in mouse assessed as protection against parasitemia at 3 mg/kg, po administered once daily for 4 days measured 30 days post infection by light microscopy. Format: functional, organism-based. The procedure, abridged:
as §4

For data set [25], the system named is Plasmodium berghei. Kind of data set: Antimalarial activity against GFP-fused Plasmodium berghei ANKA infected in mouse assessed as protection against parasitemia at 10 mg/kg, po administered once daily for 4 days measured 30 days post infection by light microscopy. Format: functional, organism-based. Summed up: as §4
Data set [26] can be described thus: Half life in C57/Bl6 mouse at 2.5 mg/kg, iv by LC-MS method. It counts as ADME, organism-based. As to conditions: in vivo. The procedure, abridged: (§6)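 Mice (n=3) given a single intravenous dose of 2.5 mg/kg in dimethylacetamide:polyethylene glycol:propylene glycol/ethanol (4:1) at 1:3:6; 24 h sampling. Parameters were fitted by nonlinear mixed-effects two-compartment model with first-order elimination.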

A short description of data set [27]: Half life in C57/Bl6 mouse at 10 mg/kg, po administered via gavage by LC-MS method. Format: ADME, organism-based. The note with it: in vivo. The procedure, abridged:
(§7)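 Mice (n=3) given a single oral dose of 10 mg/kg as a suspension in […] HPMC; plasma sampled over 24 h. Parameters were estimated by nonlinear mixed-effects modelling with a two-compartment disposition model, first-order absorption and elimination.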

The nature of data set [28]: Cmax in C57/Bl6 mouse at 10 mg/kg, po administered via gavage by LC-MS method. Format: ADME, organism-based. On the set-up: dose 10 mg/kg, route oral. The note with it: in vivo. The procedure, abridged: as §7
Data set [29] is described as follows: Tmax in C57/Bl6 mouse at 10 mg/kg, po administered via gavage by LC-MS method. It counts as ADME, organism-based. The note with it: in vivo. Summed up: as §7
Data set [30] in a line: Volume of distribution in C57/Bl6 mouse at 2.5 mg/kg, iv by LC-MS method. Format: ADME, organism-based. As to conditions: in vivo. Summed up:
as §6

Data set [31] is described as follows: Clearance in C57/Bl6 mouse at 2.5 mg/kg, iv by LC-MS method. Format: ADME, organism-based. The note with it: in vivo. The procedure, abridged: as §6
In data set [32] the test system is Mus musculus. As to the kind of experiment: AUC (0 to infinity) in C57/Bl6 mouse at 2.5 mg/kg, iv by LC-MS method. It counts as ADME, organism-based. Set-up: dose 2.5 mg/kg, time infinity, route intravenous. The note with it: in vivo. Summed up: as §6
The test system of data set [33] is Mus musculus. Kind of data set: AUC (0 to infinity) in C57/Bl6 mouse at 10 mg/kg, po administered via gavage by LC-MS method. Format: ADME, organism-based. On the set-up: dose 10 mg/kg, route oral, time infinity. As to conditions: in vivo. Summed up: as §7
Data set [34] in a line: Oral bioavailability in C57/Bl6 mouse at 10 mg/kg administered via gavage by LC-MS method. It counts as ADME, organism-based. As to conditions: in vivo. The procedure, abridged: as §7
Data set [35] relates to Plasmodium falciparum. Kind of data set: Anti-plasmodial activity against chloroquine-sensitive Plasmodium falciparum NF54 late 4/5 stage gametocytes after 48 hrs by luciferin-luciferase reaction based bioluminescence assay. As to conditions: NF54, 48 h. It counts as functional.
Data set [36] relates to Plasmodium falciparum. As to the kind of experiment: Ratio of IC50 for chloroquine-sensitive Plasmodium falciparum NF54 early 2/3 stage gametocytes to IC50 for chloroquine-sensitive Plasmodium falciparum NF54 late 4/5 stage gametocytes. Format: functional. Summed up: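 Early (stage II/III) and late (stage IV/V) gametocytes tested in parallel luciferase reporter assays; stage preference = EG IC50/LG IC50.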

In the case of `N#Cc1c(-c2ccc(C(F)(F)F)cc2)c(F)c(NCCN2CCC(O)C2)n2c1nc1ccccc12` (stereo not drawn), the concentration for half-maximal inhibition (IC50) came out at 120000 nM in data set [1]; 170 nM in [2]; 190 nM in [3]; 206000 nM in data set [4]; 1420 nM in [8]. Also, the selectivity ratio in data set [5] amounted to 1080. Besides, the solubility kinetic at 2 h in data set [6] was 80 µM (≈ 38.7 µg/mL). The remaining at 0.5 h, 1 µM in data set [7] was 37%. Moreover, in [9], the Activity entry is recorded as “Non-Toxic”. Further, the “Ratio IC50” value in [10] was determined as 22. Further, the result in data set [11] was Active. Also, the inhibition entry in data set [12] and in data set [13] was “inactive” throughout.
As for `CCNCCNc1cc(-c2ccc(C(F)(F)F)cc2)c(C#N)c2nc3cc(Cl)cc(Cl)c3n12`, the concentration for half-maximal inhibition (IC50) was found to be 40 nM in data set [2], 30 nM in data set [3], 11200 nM in [4] and 1440 nM in data set [35]. Moreover, in [5], the selectivity ratio came out at 431. Besides, the solubility kinetic at 2 h in data set [6] was determined as 20 µM (≈ 9.85 µg/mL). The remaining at 0.5 h, 1 µM in data set [7] and in data set [14] was 87% in each case. In addition, the Activity is 98% in data set [15]; 99.4% in [16]; 99.4% in [17]; 99.4% in data set [18]; “Non-Toxic” in data set [9]. The MSD in data set [19] came out at 30 days; in data set [20] it was 16 days; in data set [21] it was 30 days; in data set [22], 18 days. Also, the outcome in [23] was Active. Besides, the outcome in [24] and in [25] was inactive. Moreover, the half-life in data set [26] and in [27] was 21 h throughout. Besides, the Cmax in data set [28] was 220 nM. Also, in data set [29], the Tmax is above 10 h. The Vd in data set [30] was 19 L/kg. The same molecule had a clearance in data set [31] of 11 mL/min/kg. The figures for the AUC in [32] and in [33] were 9.52 µM·h and 11.4 µM·h, respectively. For the same molecule, in data set [34], the bioavailability amounted to 30%. The “Ratio IC50” value in [36] is listed as 1.2.
